Results from ChEMBL document CHEMBL4689842, “EUbOPEN Chemogenomics Library wave 1” (2021).

Tests used:
Format in all cases: toxicity, cell-based
[1] = system: U2OS; assay: Incucyte cell viability with U2OS; details: human, 10 µM, compound concentration 10 uM; further: filed as whole numbers so only -1 and 0 and 1 occur
[2] = system: Fibroblast; assay: Multiplex assay against human fibroblast
Summary of the method: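 On a CQ1 microscope at 37°C and 5% CO2, live cells were imaged after compound addition. They had been stained at seeding with Hoechst33342, BioTracker Green Microtubule Cytoskeleton Dye, MitoTracker Red and Annexin V Alexa Fluor 680. CellPathfinder machine-learning gating assigned cells to Hoechst high-intensity objects or normal cells, normal cells to healthy, pyknosed or fragmented nuclei, and pyknosed cells to mitotic or apoptotic. Tubulin, mitochondrial-mass and membrane-permeability phenotypes are per cents of healthy-nucleus cells.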

[3] = system: HEK-293T; assay: Incucyte cell viability with HEK293T; details: human, 10 µM, compound concentration 10 uM; further: filed as whole numbers so only -1 and 0 and 1 occur
[4] = system: Fibroblast; assay: Incucyte cell viability with human fibroblast; details: 10 µM, compound concentration 10 uM; further: filed as whole numbers so only -1 and 0 and 1 occur
[5] = 0 h, replicate number 1, timepoint 0 hours
[6] = 0 h, replicate number 2, timepoint 0 hours
[7] = 6 h, replicate number 1, timepoint 6 hours
[8] = 12 h, replicate number 1, timepoint 12 hours
[9] = 18 h, replicate number 1, timepoint 18 hours
[10] = 24 h, replicate number 1, timepoint 24 hours
[11] = 12 h, 1 µM, compound concentration 1 uM, replicate 1
[12] = 12 h, 1 µM, compound concentration 1 uM, replicate 2
[13] = 12 h, 10 µM, compound concentration 10 uM, replicate 1
[14] = 12 h, 10 µM, compound concentration 10 uM, replicate 2
[15] = 24 h, 1 µM, compound concentration 1 uM, replicate 1
[16] = 24 h, 1 µM, compound concentration 1 uM, replicate 2
[17] = 24 h, 10 µM, compound concentration 10 uM, replicate 1
[18] = 24 h, 10 µM, compound concentration 10 uM, replicate 2

CCOC(=O)CCNc1cc(N2CCc3ccccc3CC2)nc(-c2ccccn2)n1
Growth Rate [1, 5]: 0
Growth Rate [1, 6]: 1
Growth Rate [1, 7]: 0
Growth Rate [1, 8]: 0
Growth Rate [1, 9]: 0
Growth Rate [1, 10]: 0
Population Apoptotic (%) [2, 11]: 89%
Population Fragmented Nuclei (%) [2, 11]: 22%
Population Healthy Nuclei (%) [2, 11]: 60%
Population Hoechst High Intensity Objects (%) [2, 11]: 16%
Population Membrane Permeable-Phenotype (%) [2, 11]: 8%
Population Mitochondria Different-Phenotype (%) [2, 11]: 4%
Population Mitotic Cells (%) [2, 11]: 10%
Population Normal (%) [2, 11]: 83%
Population Pyknosed Nuclei (%) [2, 11]: 16%
Population Tubulin-Different-Phenotype (%) [2, 11]: 5%
Total Cell Count [2, 11]: 214
Population Apoptotic (%) [2, 12]: 100%
Population Fragmented Nuclei (%) [2, 12]: 47%
Population Healthy Nuclei (%) [2, 12]: 42%
Population Hoechst High Intensity Objects (%) [2, 12]: 33%
Population Membrane Permeable-Phenotype (%) [2, 12]: 0%
Population Mitochondria Different-Phenotype (%) [2, 12]: 11%
Population Mitotic Cells (%) [2, 12]: 0%
Population Normal (%) [2, 12]: 66%
Population Pyknosed Nuclei (%) [2, 12]: 9%
Population Tubulin-Different-Phenotype (%) [2, 12]: 11%
Total Cell Count [2, 12]: 63
Population Apoptotic (%) [2, 13]: 68%
Population Fragmented Nuclei (%) [2, 13]: 29%
Population Healthy Nuclei (%) [2, 13]: 50%
Population Hoechst High Intensity Objects (%) [2, 13]: 17%
Population Membrane Permeable-Phenotype (%) [2, 13]: 10%
Population Mitotic Cells (%) [2, 13]: 31%
Population Normal (%) [2, 13]: 82%
Population Pyknosed Nuclei (%) [2, 13]: 20%
Population Tubulin-Different-Phenotype (%) [2, 13]: 13%
Total Cell Count [2, 13]: 175
Population Apoptotic (%) [2, 14]: 66%
Population Fragmented Nuclei (%) [2, 14]: 57%
Population Healthy Nuclei (%) [2, 14]: 35%
Population Hoechst High Intensity Objects (%) [2, 14]: 40%
Population Membrane Permeable-Phenotype (%) [2, 14]: 33%
Population Mitochondria Different-Phenotype (%) [2, 14]: 6%
Population Mitotic Cells (%) [2, 14]: 33%
Population Normal (%) [2, 14]: 60%
Population Pyknosed Nuclei (%) [2, 14]: 7%
Population Tubulin-Different-Phenotype (%) [2, 14]: 73%
Total Cell Count [2, 14]: 70
Population Apoptotic (%) [2, 15]: 76%
Population Fragmented Nuclei (%) [2, 15]: 23%
Population Healthy Nuclei (%) [2, 15]: 63%
Population Hoechst High Intensity Objects (%) [2, 15]: 12%
Population Membrane Permeable-Phenotype (%) [2, 15]: 11%
Population Mitochondria Different-Phenotype (%) [2, 15]: 1%
Population Mitotic Cells (%) [2, 15]: 23%
Population Normal (%) [2, 15]: 87%
Population Pyknosed Nuclei (%) [2, 15]: 13%
Population Tubulin-Different-Phenotype (%) [2, 15]: 1%
Total Cell Count [2, 15]: 225
Population Apoptotic (%) [2, 16]: 100%
Population Fragmented Nuclei (%) [2, 16]: 60%
Population Healthy Nuclei (%) [2, 16]: 34%
Population Hoechst High Intensity Objects (%) [2, 16]: 26%
Population Membrane Permeable-Phenotype (%) [2, 16]: 0%
Population Mitochondria Different-Phenotype (%) [2, 16]: 14%
Population Mitotic Cells (%) [2, 16]: 0%
Population Normal (%) [2, 16]: 73%
Population Pyknosed Nuclei (%) [2, 16]: 4%
Population Tubulin-Different-Phenotype (%) [2, 16]: 14%
Total Cell Count [2, 16]: 56
Population Apoptotic (%) [2, 17]: 82%
Population Fragmented Nuclei (%) [2, 17]: 34%
Population Healthy Nuclei (%) [2, 17]: 50%
Population Hoechst High Intensity Objects (%) [2, 17]: 15%
Population Membrane Permeable-Phenotype (%) [2, 17]: 6%
Population Mitochondria Different-Phenotype (%) [2, 17]: 6%
Population Mitotic Cells (%) [2, 17]: 17%
Population Normal (%) [2, 17]: 84%
Population Pyknosed Nuclei (%) [2, 17]: 15%
Population Tubulin-Different-Phenotype (%) [2, 17]: 7%
Total Cell Count [2, 17]: 180
Population Apoptotic (%) [2, 18]: 100%
Population Fragmented Nuclei (%) [2, 18]: 53%
Population Healthy Nuclei (%) [2, 18]: 41%
Population Hoechst High Intensity Objects (%) [2, 18]: 33%
Population Membrane Permeable-Phenotype (%) [2, 18]: 11%
Population Mitochondria Different-Phenotype (%) [2, 18]: 11%
Population Mitotic Cells (%) [2, 18]: 0%
Population Normal (%) [2, 18]: 66%
Population Pyknosed Nuclei (%) [2, 18]: 4%
Population Tubulin-Different-Phenotype (%) [2, 18]: 41%
Total Cell Count [2, 18]: 62
Growth Rate [3, 5]: 1
Growth Rate [3, 7]: 0
Growth Rate [3, 8]: 0
Growth Rate [3, 9]: 0
Growth Rate [3, 10]: 0
Growth Rate [4, 6]: 0
Growth Rate [4, 7]: 1
Growth Rate [4, 8]: 1
Growth Rate [4, 9]: 1
Growth Rate [4, 10]: 1
